Assay results collected from several papers.
Lines come from different studies, so protocols differ.
NPSR1: Neuropeptide S receptor (NPSR1, Homo sapiens, UniProt Q6W5P4)
GRM3: Metabotropic glutamate receptor 3 (GRM3, Homo sapiens, UniProt Q14832)
PTPN12: Tyrosine-protein phosphatase non-receptor type 12 (PTPN12, Homo sapiens, UniProt Q05209)
Dual specificity calcium/calmodulin-dependent 3',5'-cyclic nucleotide phosphodiesterase 1B: Dual specificity calcium/calmodulin-dependent 3',5'-cyclic nucleotide phosphodiesterase 1B (Homo sapiens, UniProt Q01064)
Fructose-1,6-bisphosphatase 1: Fructose-1,6-bisphosphatase 1 (Mus musculus, UniProt Q9QXD6)
TPR: Trypanothione reductase (TPR, Trypanosoma cruzi, UniProt P28593)
Aldo-keto reductase family 1 member A1: Aldo-keto reductase family 1 member A1 (Rattus norvegicus, UniProt P51635)
SLC6A2: Sodium-dependent noradrenaline transporter (SLC6A2, Homo sapiens, UniProt P23975)

N=c1c2c(ncn1Cc1ccccc1)Oc1ccc3ccccc3c1C2c1ccccc1 (stereo not drawn) — IC50 (NPSR1; cAMP; antagonist; TR-FRET): 3.07 µM
O=C(Nc1ccn(Cc2ccc(O)cc2C(F)(F)F)n1)c1c(F)cccc1F — IC50 (Short transient receptor potential channel 3 (TRPC3, Homo sapiens, UniProt Q13507); ion current; inhibitor): > 10 µM
Nc1nccc2cc(CNC(=O)c3cnn(Cc4ccc(Cn5ccccc5=O)cc4)c3)ccc12 — IC50 (Plasma kallikrein (KLKB1, Homo sapiens, UniProt P03952); enzyme activity; inhibitor; with preincubation): 0.00059 µM
CC(=O)N[C@@H](Cc1c[nH]c2ccccc12)C(=O)N[C@@H](CCC(=O)C=[N+]=[N-])C(=O)OC(C)C — IC50 (Glutaminase kidney isoform, mitochondrial (GLS, Homo sapiens, UniProt O94925); enzyme activity; inhibitor; radiometric): > 1000 µM
COc1ccc(-c2cc(C(N)=O)ncc2OCc2ccnc(F)c2)c(F)c1 — IC50 (GRM3; ion flux; antagonist): > 10 µM
Cc1ccc(C(=O)Nc2ccc(S(=O)(=O)O)c3cc(S(=O)(=O)O)cc(S(=O)(=O)O)c23)cc1NC(=O)c1cccc(NC(=O)Nc2cccc(C(=O)Nc3cc(C(=O)Nc4ccc(S(=O)(=O)O)c5cc(S(=O)(=O)O)cc(S(=O)(=O)O)c45)ccc3C)c2)c1 — IC50 (PTPN12; enzyme activity; inhibitor): 11 µM
O=C1NC(=O)/C(=C/c2ccc(OCCNc3nc4c(cnn4C4CCCC4)c(=O)[nH]3)c(F)c2)S1 — IC50 (Dual specificity calcium/calmodulin-dependent 3',5'-cyclic nucleotide phosphodiesterase 1B; enzyme activity; inhibitor): 0.0065 µM
CC(C)Cc1sc(N)nc1-c1ccc(P(=O)(O)O)o1 — IC50 (Fructose-1,6-bisphosphatase 1; enzyme activity; inhibitor): 0.3 µM
COc1ccc(-c2cc(C(N)=O)ncc2OCc2noc(C)n2)c(F)c1 — IC50 (GRM3; ion flux; antagonist): > 10 µM
O=S1(=O)O[C@@H]2[C@H](O)[C@@H](O)[C@H](O)[C@@H](CO)[C@@H]2O1 — IC50 (bglA (Thermotoga maritima, UniProt Q08638); enzyme activity; inhibitor; pH 6.8; with preincubation): > 100 µM
OC1c2ccccc2CCc2ccccc21 — IC50 (TPR; enzyme activity; inhibitor; absorbance): > 100 µM
COc1ccc(C2=NN(C3CCCCCC3)C(=O)[C@@H]3CC=CC[C@H]23)cc1-c1ccc(C(N)=O)cc1 (relative stereo) — IC50 (Dual specificity calcium/calmodulin-dependent 3',5'-cyclic nucleotide phosphodiesterase 1B; enzyme activity; inhibitor): > 10 µM
COc1ccc(-c2nsc(NC(=O)[C@@H]3C[C@H]3C)c2C)cc1 — IC50 (GRM3; calcium signal; antagonist): > 12.5 µM
O=C(Oc1cc(O)cc2c1C[C@@H](OC(=O)c1cc(O)c(O)c(O)c1)[C@@H](c1cc(O)c(O)c(O)c1)O2)c1cc(O)c(O)c(O)c1 — IC50 (PTPN12; enzyme activity; inhibitor; fluorescence): 0.02 µM
O=P(O)(O)OC[C@H]1O[C@@](CO)(OP(=O)(O)O)[C@@H](O)[C@@H]1O — IC50 (Fructose-1,6-bisphosphatase 1 (Mus musculus, UniProt Q9QXD6, G27P); enzyme activity; inhibitor): 1.52 µM
CN1CCN(c2ccc(Nc3ncc4cc(C#N)c(=O)n(C5CCCC5)c4n3)cc2)CC1 — IC50 (Fibroblast growth factor receptor 4 (FGFR4, Homo sapiens, UniProt P22455); enzyme activity; inhibitor): 1.53 µM
N=c1n(CCN2CCCCC2)c2ccccc2n1CC(O)c1ccc(Cl)c(Cl)c1 (stereo not drawn) — IC50 (TPR; enzyme activity; inhibitor): ≤ 10 µM
COc1ccc2nc(/N=C3/NC(=O)C(=Cc4ccc(Cl)cc4)S3)sc2c1 — IC50 (Aldo-keto reductase family 1 member A1; enzyme activity; inhibitor; absorbance; pH 7.2): 18.3 µM
OC(c1ccccc1)c1ccccc1 — IC50 (TPR; enzyme activity; inhibitor; absorbance): > 100 µM
CN1c2c(nc(N)[nH]c2=O)NC[C@@H]1CNc1ccc(C(=O)N[C@@H](CCC(=O)O)C(=O)O)cc1 — IC50 (Folate receptor beta (FOLR2, Homo sapiens, UniProt P14207); cell-free assay; ELISA): 0.196 µM
COc1cccc(C2c3c(ncn(-c4ccccc4OC)c3=N)Oc3ccc4ccccc4c32)c1 (stereo not drawn) — IC50 (NPSR1; calcium signal; antagonist): 1.1 µM
CCCc1ccccc1 — IC50 (TPR; enzyme activity; inhibitor; absorbance): > 100 µM
COc1ccc(-n2cnc3c(c2=N)C(c2cccc(OC)c2)c2c(ccc4ccccc24)O3)cc1 (stereo not drawn) — IC50 (NPSR1; calcium signal; antagonist): 4.38 µM
Cn1ccc(COc2cnc(C(N)=O)cc2-c2ccc(F)cc2)n1 — IC50 (GRM3; ion flux; antagonist): > 10 µM
COc1cccc(C2c3c(ncn(-c4ccncc4)c3=N)Oc3ccc4ccccc4c32)c1 (stereo not drawn) — IC50 (NPSR1; cAMP; antagonist; TR-FRET): 19.4 µM
O=C1c2ccccc2-c2cccc3cccc1c23 — IC50 (PTPN12; enzyme activity; inhibitor; fluorescence): > 150 µM
COc1cccc(C2c3c(ncn(-c4cccc(C)c4)c3=N)Oc3ccc4ccccc4c32)c1 (stereo not drawn) — IC50 (NPSR1; calcium signal; antagonist): 4.38 µM
CCN(CC)C(=S)SSC(=S)N(CC)CC — IC50 (PTPN12; enzyme activity; inhibitor; fluorescence): > 500 µM
N=c1n(CCN2CCCCC2)c2ccccc2n1CC(O)COc1ccccc1 (stereo not drawn) — IC50 (TPR; enzyme activity; inhibitor): ≤ 10 µM
COc1ccc2nc(/N=C3/NC(=O)C(=Cc4cc(OC)c(O)c(OC)c4)S3)sc2c1 — IC50 (Aldo-keto reductase family 1 member A1; enzyme activity; inhibitor; absorbance; pH 7.2): 42.1 µM
COc1ccc2c(Oc3ccc4c(C(=O)Nc5ccccc5N)cccc4c3)ccnc2c1 — IC50 (Tyrosine-protein kinase Fgr (FGR, Homo sapiens, UniProt P09769); enzyme activity; inhibitor): > 0.5 µM
BrCCCc1ccccc1 — IC50 (TPR; enzyme activity; inhibitor; absorbance): > 100 µM
COc1ccc(C2c3c(ncn(CCCc4ccccc4)c3=N)Oc3ccc4ccccc4c32)cc1OC (stereo not drawn) — IC50 (NPSR1; calcium signal; antagonist): > 30 µM
Cc1ccc(OCC(O)Cn2c(=N)n(CCN3CCCCC3)c3ccccc32)cc1 (stereo not drawn) — IC50 (TPR; enzyme activity; inhibitor): ≤ 10 µM
Nc1c(Cl)cccc1C(=O)Nc1ccccc1C(=O)O — IC50 (srtA (Staphylococcus aureus, UniProt Q2FV99); enzyme activity; inhibitor): 59.7 µM
COc1ccc(-c2cc(C(N)=O)ncc2OCc2ccncc2)c(F)c1 — IC50 (GRM3; ion flux; antagonist): > 10 µM
ClCCOC(c1ccccc1)c1ccccc1 — IC50 (TPR; enzyme activity; inhibitor; absorbance): 82.9 µM
O=C(O)c1cc(O)c2c(c1)[C@H]([C@H]1c3cc(C(=O)O)cc(O)c3C(=O)c3c(O[C@@H]4O[C@H](CO)[C@@H](O)[C@H](O)[C@H]4O)cccc31)c1cccc(O[C@@H]3O[C@H](CO)[C@@H](O)[C@H](O)[C@H]3O)c1C2=O — IC50 (PTPN12; enzyme activity; inhibitor; fluorescence): 0.4 µM
Clc1ccc(C(c2ccccc2)c2nnnn2CCCCN2CCN(CC=Cc3ccccc3)CC2)cc1 (stereo not drawn) — IC50 (SLC6A2; transporter uptake; inhibitor): 0.985 µM
COc1ccc2nc(/N=C3/NC(=O)C(=Cc4ccc(O)cc4)S3)sc2c1 — IC50 (Aldo-keto reductase family 1 member A1; enzyme activity; inhibitor; absorbance; pH 7.2): 1.24 µM
O=S(=O)(Nc1nc2cc(Cl)ccc2o1)c1cc(Cl)ccc1Cl — IC50 (Fructose-1,6-bisphosphatase 1; enzyme activity; inhibitor): 4.58 µM
Clc1ccc(C(c2ccccc2)c2nnnn2CCCCN2CCN(CCCc3ccccc3)CC2)cc1 (stereo not drawn) — IC50 (SLC6A2; transporter uptake; inhibitor): 0.745 µM
O=C1c2ccccc2C(=O)c2c(O)c(O)cc(O)c21 — IC50 (PTPN12; enzyme activity; inhibitor): 5 µM
COc1cccc(C2c3c(ncn(-c4cccc(C#N)c4)c3=N)Oc3ccc4ccccc4c32)c1 (stereo not drawn) — IC50 (NPSR1; cAMP; antagonist; TR-FRET): 19.4 µM
Fc1ccc(C(c2ccc(F)cc2)c2nnnn2CCCCN2CCC(Cc3ccccc3)CC2)cc1 — IC50 (SLC6A2; transporter uptake; inhibitor): 0.298 µM
COc1ccc(-c2cc(C(N)=O)ncc2OCc2ccnc(C)c2)c(F)c1 — IC50 (GRM3; ion flux; antagonist): > 10 µM
Clc1ccc(C(c2ccccc2)c2nnnn2CCCN2CCC(CCCc3ccccc3)CC2)cc1 (stereo not drawn) — IC50 (SLC6A2; transporter uptake; inhibitor): 0.527 µM
COc1ccc(/C=C2\SC(=Nc3nc4ccc(OC)cc4s3)NC2=O)cc1 — IC50 (Aldo-keto reductase family 1 member A1; enzyme activity; inhibitor; absorbance; pH 7.2): 4.21 µM
Fc1ccc(C(c2ccc(F)cc2)c2nnnn2CCCCN2CCN(Cc3ccccc3)CC2)cc1 — IC50 (SLC6A2; transporter uptake; inhibitor): 0.16 µM
N=c1n(CCN2CCCCC2)c2ccccc2n1CC(O)COc1ccc(Cl)cc1Cl (stereo not drawn) — IC50 (TPR; enzyme activity; inhibitor): ≤ 10 µM
CN(C)CCCN1c2ccccc2Sc2ccc(Cl)cc21 — IC50 (TPR; enzyme activity; inhibitor; absorbance): 6.32 µM
COc1cccc(C2c3c(ncn(-c4ccccn4)c3=N)Oc3ccc4ccccc4c32)c1 (stereo not drawn) — IC50 (NPSR1; calcium signal; antagonist): 5.51 µM
Cc1cnc(-c2ccc(-c3ccc(NC(=O)Nc4c(F)cc(F)cc4F)cc3F)c3c2C(=O)NC3)[nH]1 — IC50 (Serine/threonine-protein kinase 10 (STK10, Homo sapiens, UniProt O94804); enzyme activity; inhibitor): 0.0433 µM
CN[C@H]1CC[C@@H](c2ccc(Cl)c(Cl)c2)c2ccccc21 — IC50 (PTPN12; enzyme activity; inhibitor; fluorescence): 55 µM
